Experiment [1] concerns HEK293. Briefly: Effective dose measuring intracellular calcium elevation in HEK293 cells. Particulars: Homo sapiens. Format: functional, cell-based. The method, boiled down:
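Apo-aequorin was charged 1 h with 10 µM coelenterazine and 300 µM reduced glutathione in ECB buffer, pH 7.4. 5 × 10^4 cells were injected onto peptide and light integrated over 30 s, then Triton X-100 lysis (0.1% final) read over 10 s. Fractional response = challenge/total luminescence.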

The target in experiment [2] is Growth hormone secretagogue receptor type 1 (Homo sapiens, UniProt Q92847). Briefly: Binding affinity to cloned human growth hormone secretagogue receptor type 1 in a competitive binding assay with [35S]MK-0677 as a radiolabeled ligand. The method, boiled down:
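Competition filter binding on crude membranes from HEK293-aequorin stable cells expressing hGHSR1a, 4 µg membrane protein/well. Bound membranes were filtered on 0.5% polyethylenimine-prewet GF/C filters, washed 8 times and counted by scintillation.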

Experiment [3] relates to HEK293. The experiment can be described thus: Percent activation at 10 uM relative to ghrelin to measure intracellular calcium elevation in HEK293 cells. In kind it is functional, Homo sapiens.

The text below walks through data of ChEMBL document CHEMBL1133594, “Structure-function studies on the new growth hormone-releasing peptide, ghrelin: minimal sequence of ghrelin necessary for activation of growth hormone secretagogue receptor 1a” (J Med Chem, 2000).

pEC50, pIC50: −log10 of the molar value. Residues, ends and D or L forms follow the SMILES beside them. *: point of attachment. Octanoyl = CCCCCCCC(=O)* Where only a bound is given, the exact number is not on record here.

Growth hormone secretagogue receptor type 1, sequence (Q92847 whole entry): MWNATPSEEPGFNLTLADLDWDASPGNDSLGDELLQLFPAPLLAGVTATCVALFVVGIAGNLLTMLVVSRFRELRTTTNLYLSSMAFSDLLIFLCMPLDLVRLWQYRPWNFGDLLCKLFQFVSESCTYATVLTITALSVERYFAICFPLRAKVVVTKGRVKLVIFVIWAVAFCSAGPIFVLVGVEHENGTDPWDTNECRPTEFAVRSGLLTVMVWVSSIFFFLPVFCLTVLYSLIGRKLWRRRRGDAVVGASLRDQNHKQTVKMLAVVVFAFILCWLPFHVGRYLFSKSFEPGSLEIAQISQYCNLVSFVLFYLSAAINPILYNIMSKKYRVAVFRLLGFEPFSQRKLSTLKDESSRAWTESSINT

With `CCCCCCCC(=O)OC[C@H](NC(=O)[C@H](CO)NC(=O)CN)C(=O)N[C@@H](Cc1ccccc1)C(=O)N[C@@H](CC(C)C)C(=O)N[C@@H](CO)C(=O)N1CCC[C@H]1C(=O)N[C@@H](CCC(=O)O)C(=O)N[C@@H](Cc1c[nH]cn1)C(=O)N[C@@H](CCC(N)=O)C(=O)N[C@@H](CCCN=C(N)N)C(=O)N[C@H](C(=O)N[C@@H](CCC(N)=O)C(=O)N[C@@H](CCC(N)=O)C(=O)O)C(C)C` [listing 1 of 2 here], the pEC50 in experiment [1] was 7.77. Moreover, in experiment [2], the pIC50 was 8.02.
Regarding `CCCCCCCC(=O)OC[C@H](NC(=O)[C@H](CO)NC(=O)CN)C(=O)N[C@@H](Cc1ccccc1)C(=O)N[C@@H](CC(C)C)C(=O)N[C@@H](CO)C(=O)N1CCC[C@H]1C(=O)N[C@@H](CCC(=O)O)C(=O)N[C@@H](Cc1c[nH]cn1)C(=O)N[C@@H](CCC(N)=O)C(=O)N[C@@H](CCCN=C(N)N)C(=O)N[C@H](C(=O)N[C@@H](CCC(N)=O)C(=O)N[C@@H](CCC(N)=O)C(=O)O)C(C)C` [listing 2 of 2 here], the Activation in experiment [3] was determined as 97%.
`CCCCCCCC(=O)NC[C@H](NC(=O)[C@H](CO)NC(=O)CN)C(=O)N[C@@H](Cc1ccccc1)C(=O)N[C@@H](CC(C)C)C(=O)N[C@@H](CO)C(=O)N1CCC[C@H]1C(=O)N[C@@H](CCC(=O)O)C(=O)N[C@@H](Cc1c[nH]cn1)C(=O)N[C@@H](CCC(N)=O)C(=O)N[C@@H](CCCNC(=N)N)C(=O)N[C@H](C(=O)N[C@@H](CCC(N)=O)C(=O)N[C@@H](CCC(N)=O)C(=O)O)C(C)C` [listing 1 of 2 here]: in experiment [1], the pEC50 was 7.42. Also, the pIC50 in experiment [2] was 8.10.
Regarding `CCCCCCCC(=O)NC[C@H](NC(=O)[C@H](CO)NC(=O)CN)C(=O)N[C@@H](Cc1ccccc1)C(=O)N[C@@H](CC(C)C)C(=O)N[C@@H](CO)C(=O)N1CCC[C@H]1C(=O)N[C@@H](CCC(=O)O)C(=O)N[C@@H](Cc1c[nH]cn1)C(=O)N[C@@H](CCC(N)=O)C(=O)N[C@@H](CCCNC(=N)N)C(=O)N[C@H](C(=O)N[C@@H](CCC(N)=O)C(=O)N[C@@H](CCC(N)=O)C(=O)O)C(C)C` [listing 2 of 2 here], in experiment [3], the Activation was 102%.
Take `CCCCCCCC(=O)OC[C@H](NC(=O)[C@H](CO)NC(=O)CN)C(=O)N[C@@H](Cc1ccccc1)C(=O)N[C@@H](CC(C)C)C(=O)N[C@@H](CO)C(=O)N1CCC[C@H]1C(=O)N[C@@H](CCC(=O)O)C(=O)N[C@@H](Cc1cnc[nH]1)C(=O)N[C@@H](CCC(N)=O)C(=O)N[C@@H](CCCNC(=N)N)C(=O)N[C@H](C(=O)N[C@@H](CCC(N)=O)C(=O)N[C@@H](CCC(N)=O)C(=O)N[C@@H](CCCNC(=N)N)C(=O)N[C@@H](CCCCN)C(=O)N[C@@H](CCC(=O)O)C(=O)N[C@@H](CO)C(=O)N[C@@H](CCCCN)C(=O)N[C@@H](CCCCN)C(=O)N1CCC[C@H]1C(=O)N1CCC[C@H]1C(=O)N[C@@H](C)C(=O)N[C@@H](CCCCN)C(=O)N[C@@H](CC(C)C)C(=O)N[C@@H](CCC(N)=O)C(=O)N1CCC[C@H]1C(=O)N[C@@H](CCCNC(=N)N)C(=O)O)C(C)C`: the Activation in experiment [3] is on record as 100%.
In the case of `CC(C)C[C@H](NC(=O)[C@H](CCCCN)NC(=O)[C@H](C)NC(=O)[C@@H]1CCCN1C(=O)[C@@H]1CCCN1C(=O)[C@H](CCCCN)NC(=O)[C@H](CCCCN)NC(=O)[C@H](CO)NC(=O)[C@H](CCC(=O)O)NC(=O)[C@H](CCCCN)NC(=O)[C@H](CCCNC(=N)N)NC(=O)[C@H](CCC(N)=O)NC(=O)[C@H](CCC(N)=O)NC(=O)[C@@H](NC(=O)[C@H](CCCNC(=N)N)NC(=O)[C@H](CCC(N)=O)NC(=O)[C@H](Cc1cnc[nH]1)NC(=O)[C@H](CCC(=O)O)NC(=O)[C@@H]1CCCN1C(=O)[C@H](CO)NC(=O)[C@H](CC(C)C)NC(=O)[C@H](Cc1ccccc1)NC(=O)[C@H](CO)NC(=O)[C@H](CO)NC(=O)CN)C(C)C)C(=O)N[C@@H](CCC(N)=O)C(=O)N1CCC[C@H]1C(=O)N[C@@H](CCCNC(=N)N)C(=O)O`, the pEC50 in experiment [1] is under 5.00. Further, the Activation in experiment [3] was 41%.
Consider `CCCCCCCC(=O)NC[C@H](NC(=O)[C@H](CO)NC(=O)CN)C(=O)N[C@@H](Cc1ccccc1)C(=O)N[C@@H](CC(C)C)C(=O)N[C@@H](CO)C(=O)N1CCC[C@H]1C(=O)N[C@@H](CCC(=O)O)C(=O)N[C@@H](Cc1cnc[nH]1)C(=O)N[C@@H](CCC(N)=O)C(=O)N[C@@H](CCCNC(=N)N)C(=O)N[C@H](C(=O)N[C@@H](CCC(N)=O)C(=O)N[C@@H](CCC(N)=O)C(=O)N[C@@H](CCCNC(=N)N)C(=O)N[C@@H](CCCCN)C(=O)N[C@@H](CCC(=O)O)C(=O)N[C@@H](CO)C(=O)N[C@@H](CCCCN)C(=O)N[C@@H](CCCCN)C(=O)N1CCC[C@H]1C(=O)N1CCC[C@H]1C(=O)N[C@@H](C)C(=O)N[C@@H](CCCCN)C(=O)N[C@@H](CC(C)C)C(=O)N[C@@H](CCC(N)=O)C(=O)N1CCC[C@H]1C(=O)N[C@@H](CCCNC(=N)N)C(=O)O)C(C)C`, for which the pEC50 in experiment [1] was 7.51. Further, the Activation in experiment [3] came out at 105%. This compound had a pIC50 in experiment [2] of 9.38.
Regarding `CC(C)C[C@H](NC(=O)[C@H](CCCCN)NC(=O)[C@H](C)NC(=O)[C@@H]1CCCN1C(=O)[C@@H]1CCCN1C(=O)[C@H](CCCCN)NC(=O)[C@H](CCCCN)NC(=O)[C@H](CO)NC(=O)[C@H](CCC(=O)O)NC(=O)[C@H](CCCCN)NC(=O)[C@H](CCCNC(=N)N)NC(=O)[C@H](CCC(N)=O)NC(=O)[C@H](CCC(N)=O)NC(=O)[C@@H](NC(=O)[C@H](CCCNC(=N)N)NC(=O)[C@H](CCC(N)=O)NC(=O)[C@H](Cc1cnc[nH]1)NC(=O)[C@H](CCC(=O)O)NC(=O)[C@@H]1CCCN1C(=O)[C@H](CO)NC(=O)[C@H](CC(C)C)NC(=O)[C@H](Cc1ccccc1)NC(=O)[C@H](COC(=O)CC12CC3CC(CC(C3)C1)C2)NC(=O)[C@H](CO)NC(=O)CN)C(C)C)C(=O)N[C@@H](CCC(N)=O)C(=O)N1CCC[C@H]1C(=O)N[C@@H](CCCNC(=N)N)C(=O)O`, the Activation in experiment [3] came out at 95%.
As for `CCCCCCCC(=O)OC[C@H](NC(=O)[C@H](CO)NC(C)=O)C(=O)N[C@@H](Cc1ccccc1)C(=O)N[C@@H](CC(C)C)C(N)=O` (Ac-SS(Octanoyl)FL-NH2), in experiment [1], the pEC50 was 5.94. Moreover, the Activation in experiment [3] is 30%. In experiment [2], this compound gave a pIC50 of under 5.70.
Take `CCCCCCCC(=O)OC[C@H](NC(C)=O)C(=O)N[C@@H](Cc1ccccc1)C(=O)N[C@@H](CC(C)C)C(N)=O` (Ac-Ser(Octanoyl)-Phe-Leu-NH2): in experiment [1], the pEC50 was 5.60. In experiment [3], the Activation turned out to be 29%. The pIC50 in experiment [2] is under 5.00.
With `CCCCCCCC(=O)OC[C@H](NC(=O)[C@H](CO)NC(C)=O)C(=O)N[C@@H](Cc1ccccc1)C(N)=O` (Ac-Ser-Ser(Octanoyl)-Phe-NH2), the pEC50 in experiment [1] was under 5.00. The Activation in experiment [3] is listed as 28%. In experiment [2], this compound showed a pIC50 of under 5.00.
Regarding `CCCCCCCC(=O)OC[C@H](NC(=O)[C@H](CO)NC(=O)CN)C(=O)N[C@@H](Cc1ccccc1)C(N)=O` (H-GSS(Octanoyl)F-NH2), the pEC50 in experiment [1] is 7.14. For the same compound, the Activation in experiment [3] came out at 91%.
Taken in the same sequence, the figures for `CCCCCCCC(=O)OC[C@H](NC(=O)[C@H](CO)NC(=O)CN)C(=O)N[C@@H](Cc1ccccc1)C(=O)N[C@@H](CC(C)C)C(N)=O` (H-GSS(Octanoyl)FL-NH2) were 7.94 and 11.5%.
Turning to `CCCCCCCC(=O)OC[C@H](NC(=O)[C@H](CO)NC(=O)CN)C(=O)N[C@@H](Cc1ccccc1)C(=O)N[C@@H](CC(C)C)C(=O)N[C@@H](CO)C(=O)N1CCC[C@H]1C(=O)N[C@@H](CCC(=O)O)C(=O)N[C@@H](Cc1c[nH]cn1)C(=O)N[C@@H](CCC(N)=O)C(=O)N[C@@H](CCCNC(=N)N)C(=O)N[C@H](C(=O)N[C@@H](CCC(N)=O)C(=O)N[C@@H](CCC(N)=O)C(=O)N[C@@H](CCCNC(=N)N)C(=O)N[C@@H](CCCCN)C(=O)N[C@@H](CCC(=O)O)C(=O)N[C@@H](CO)C(N)=O)C(C)C` (H-GSS(Octanoyl)FLSPEHQRVQQRKES-NH2) [listing 1 of 2 here], in experiment [1], the pEC50 is 7.66. In addition, the pIC50 in experiment [2] is 9.11.
In the case of `CCCCCCCC(=O)OC[C@H](NC(=O)[C@H](CO)NC(=O)CN)C(=O)N[C@@H](Cc1ccccc1)C(=O)N[C@@H](CC(C)C)C(=O)N[C@@H](CO)C(=O)N1CCC[C@H]1C(=O)N[C@@H](CCC(=O)O)C(=O)N[C@@H](Cc1c[nH]cn1)C(=O)N[C@@H](CCC(N)=O)C(=O)N[C@@H](CCCNC(=N)N)C(=O)N[C@H](C(=O)N[C@@H](CCC(N)=O)C(=O)N[C@@H](CCC(N)=O)C(=O)N[C@@H](CCCNC(=N)N)C(=O)N[C@@H](CCCCN)C(=O)N[C@@H](CCC(=O)O)C(=O)N[C@@H](CO)C(N)=O)C(C)C` (H-GSS(Octanoyl)FLSPEHQRVQQRKES-NH2) [listing 2 of 2 here], in experiment [3], the Activation is 92%.
For `CCCCCCCC(=O)OC[C@H](NC(=O)[C@H](CO)NC(=O)CN)C(=O)N[C@@H](Cc1ccccc1)C(=O)N[C@@H](CC(C)C)C(=O)N[C@@H](CO)C(=O)N1CCC[C@H]1C(=O)N[C@@H](CCC(=O)O)C(=O)N[C@@H](Cc1c[nH]cn1)C(=O)N[C@@H](CCC(N)=O)C(=O)N[C@@H](CCCN=C(N)N)C(=O)N[C@H](C(=O)N[C@@H](CCC(N)=O)C(=O)N[C@@H](CCC(N)=O)C(=O)N[C@@H](CCCN=C(N)N)C(=O)N[C@@H](CCCCN)C(=O)N[C@@H](CCC(=O)O)C(=O)N[C@@H](CO)C(=O)N[C@@H](CCCCN)C(=O)N[C@@H](CCCCN)C(=O)N1CCC[C@H]1C(=O)N1CCC[C@H]1C(=O)N[C@@H](C)C(N)=O)C(C)C` (H-GSS(Octanoyl)FLSPEHQRVQQRKESKKPPA-NH2), the pEC50 in experiment [1] was 7.82. Moreover, the Activation in experiment [3] was found to be 100%.
For `CCCCCCCC(=O)OC[C@H](NC(=O)[C@H](CO)NC(=O)CN)C(N)=O` (H-Gly-Ser-Ser(Octanoyl)-NH2), the pEC50 in experiment [1] was under 5.00. Moreover, in experiment [3], the Activation is given as 28%. For the same compound, the pIC50 in experiment [2] was under 5.00.
